According to ChEMBL document CHEMBL1122581, “Antiviral activity of C-5 substituted tubercidin analogues” (1984):
In brackets after ≈: the same amount, converted by molar mass.

Tests used:
Assay type in all cases: functional
Human alphaherpesvirus 1 = assay: Concentration required to reduce HSV-1 (KOS) induced cytopathogenicity by 50% in primary rabbit kidney cell cultures.
HeLa = assay: Concentration required to cause a microscopically detectable alteration in cell morphology in HeLa cell cultures.; conditions: Homo sapiens, read-out: Min cytotoxic concentration
How it was run: (§1)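 Uninfected cell monolayers were run in parallel with the antiviral assays and exposed to compound for the same period as the infected cultures. The end point was the lowest concentration giving a microscopically detectable disruption of normal cell morphology.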

Oryctolagus cuniculus = species on record: Oryctolagus cuniculus; assay: Concentration required to cause a microscopically detectable alteration in cell morphology in primary rabbit kidney cell cultures.; conditions: read-out: Min cytotoxic concentration; how it was run: as §1
Vero = assay: Concentration required to cause a microscopically detectable alteration in cell morphology in vero cell cultures.; conditions: Chlorocebus sabaeus, read-out: Min cytotoxic concentration; how it was run: as §1
Poliovirus 1 = assay: Concentration required to reduce polio virus type 1 induced cytopathogenicity by 50% in HeLa cell cultures.; conditions: Enterovirus C
Human respirovirus 3 = assay: Concentration required to reduce parainfluenza virus type 3 induced cytopathogenicity by 50% in vero cell cultures.
Sindbis virus = assay: Concentration required to reduce sindbis virus induced cytopathogenicity by 50% in vero cell cultures.
[1] = tested on: Vesicular stomatitis virus; assay: Concentration required to reduce vesicular stomatitis virus induced cytopathogenicity by 50% in primary rabbit kidney cell cultures.
Coxsackievirus B4 [2] = assay: Concentration required to reduce coxsackie virus 4 induced cytopathogenicity by 50% in HeLa cell cultures.; conditions: Enterovirus B
[3] = tested on: Vesicular stomatitis virus; assay: Concentration required to reduce vesicular stomatitis virus induced cytopathogenicity by 50% in HeLa cell cultures.
Coxsackievirus B4 [4] = assay: Concentration required to reduce coxsackie virus B4 induced cytopathogenicity by 50% in vero cell cultures.; conditions: Enterovirus B
L1210 = assay: Dose required to inhibit proliferation of L-1210 Cells by 50%; conditions: Mus musculus, read-out: ID50 (the source's name)
How it was run: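 Inhibition of proliferation of murine leukemia L-1210 cells in exponential growth phase. ID50 is the dose inhibiting cell proliferation by 50%, given plus or minus standard deviation.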

Human alphaherpesvirus 2 = assay: Concentration required to reduce HSV-2 (G) induced cytopathogenicity by 50% in primary rabbit kidney cell cultures.
[5] = tested on: Mammalian orthoreovirus 1; assay: Concentration required to reduce reovirus type 1 induced cytopathogenicity by 50% in vero cell cultures.

Structure (SMILES)	MIC (Human alphaherpesvirus 1) [µg/mL]	MCC (HeLa) [µg/mL]	MCC (Oryctolagus cuniculus) [µg/mL]	MCC (Vero) [µg/mL]	MIC (Poliovirus 1) [µg/mL]	MIC (Human respirovirus 3) [µg/mL]	MIC (Sindbis virus) [µg/mL]	MIC [1] [µg/mL]	MIC (Coxsackievirus B4 [2]) [µg/mL]	MIC [3] [µg/mL]	MIC (Coxsackievirus B4 [4]) [µg/mL]	IC50 (L1210) [µg/mL]	MIC (Human alphaherpesvirus 2) [µg/mL]	MIC [5] [µg/mL]
Nc1ncnc2c1c(/C=C/Br)cn2C1O[C@H](CO)[C@@H](O)[C@H]1O (stereo partly specified)	> 1	4	> 4	4	> 1	1 (≈ 2.69 µM)	> 1	> 1	> 1	> 1	> 1	7.84 (≈ 21.1 µM)	> 1	1 (≈ 2.69 µM)
CC(O)c1cn(C2O[C@H](CO)[C@@H](O)[C@H]2O)c2ncnc(N)c12 (stereo partly specified)	2 (≈ 6.45 µM)	40	10	40	0.2 (≈ 0.645 µM)	0.7 (≈ 2.26 µM)	7 (≈ 22.6 µM)	0.4 (≈ 1.29 µM)	0.7 (≈ 2.26 µM)	0.2 (≈ 0.645 µM)	2 (≈ 6.45 µM)	0.111 (≈ 0.358 µM)	7 (≈ 22.6 µM)	0.4 (≈ 1.29 µM)
N#Cc1cn([C@@H]2O[C@H](CO)[C@@H](O)[C@H]2O)c2ncnc(N)c12 [TOYOCAMYCIN]	> 0.04	> 0.4	> 0.04	0.04	> 0.01	> 0.01	> 0.01	> 1	> 0.01	0.07 (≈ 0.24 µM)	> 0.01	0.006 (≈ 0.0206 µM)	0.07 (≈ 0.24 µM)	> 0.01
Nc1ncnc2c1c(Br)cn2[C@@H]1O[C@H](CO)[C@@H](O)[C@H]1O	> 1	1	1	0.4	> 0.4	> 0.4	> 0.4	> 1	> 0.4	> 0.4	> 0.4	0.587 (≈ 1.7 µM)	> 1	> 0.4
Nc1ncnc2c1c(Br)c(Br)n2C1O[C@H](CO)[C@@H](O)[C@H]1O (stereo partly specified)	> 100	40	100	40	> 10	> 10	> 10	> 40	> 10	> 10	10 (≈ 23.6 µM)	2.31 (≈ 5.45 µM)	> 40	10 (≈ 23.6 µM)
Nc1ncnc2c1cc(Br)n2C1O[C@H](CO)[C@@H](O)[C@H]1O (stereo partly specified)	> 400	400	> 400	400	150 (≈ 435 µM)	70 (≈ 203 µM)	> 200	300 (≈ 869 µM)	> 200	400 (≈ 1160 µM)	70 (≈ 203 µM)	36.5 (≈ 106 µM)	> 400	70 (≈ 203 µM)
COC(C)c1cn(C2O[C@H](CO)[C@@H](O)[C@H]2O)c2ncnc(N)c12 (stereo partly specified)	20 (≈ 61.7 µM)	10	100	100	0.7 (≈ 2.16 µM)	2 (≈ 6.17 µM)	> 40	> 40	0.7 (≈ 2.16 µM)	> 10	2 (≈ 6.17 µM)	0.404 (≈ 1.25 µM)	> 40	> 1
Nc1ncnc2c1c(CCCO)cn2C1O[C@H](CO)[C@@H](O)[C@H]1O (stereo partly specified)	7 (≈ 21.6 µM)	40	> 40	40	7 (≈ 21.6 µM)	2 (≈ 6.17 µM)	> 10	7 (≈ 21.6 µM)	7 (≈ 21.6 µM)	2 (≈ 6.17 µM)	7 (≈ 21.6 µM)	1.28 (≈ 3.95 µM)	> 10	2 (≈ 6.17 µM)
NC(=O)c1ncn([C@@H]2O[C@H](CO)[C@@H](O)[C@H]2O)n1 [RIBAVIRIN]	> 400	> 400	> 400	> 400	7 (≈ 28.7 µM)	20 (≈ 81.9 µM)	150 (≈ 614 µM)	70 (≈ 287 µM)	20 (≈ 81.9 µM)	4 (≈ 16.4 µM)	> 400	3.18 (≈ 13 µM)	> 400	20 (≈ 81.9 µM)
